Laboratory results from ChEMBL document CHEMBL1806356, “Synthesis, characterization and antimicrobial studies of some new pyrazole incorporated imidazole derivatives” (Eur J Med Chem, 2011).

Key:
Escherichia coli [1] = assay: Antibacterial activity against Escherichia coli ATCC 25922 assessed as zone of inhibition at 1000 ug/ml after 24 hrs by agar diffusion method; format: functional; details: ATCC 25922, 24 h, read-out: IZ
Outline: (§1)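 Well diffusion on Mueller-Hinton agar seeded with 24 h old bacterial cultures. Test compounds were dissolved in DMSO at 1 and 0.5 mg/mL and added to labeled wells. Plates were incubated 24 h at 37 °C. The inhibition zone around each well was measured in mm. Triplicate experiments, standard deviation calculated.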

Escherichia coli [2] = assay: Antibacterial activity against Escherichia coli ATCC 25922 assessed as zone of inhibition at 500 ug/ml after 24 hrs by agar diffusion method; format: functional; details: ATCC 25922, 24 h, read-out: IZ; outline: as §1
Staphylococcus aureus [3] = assay: Antibacterial activity against Staphylococcus aureus assessed as zone of inhibition at 1000 ug/ml after 24 hrs by agar diffusion method; format: functional; details: read-out: IZ; outline: as §1
Staphylococcus aureus [4] = assay: Antibacterial activity against Staphylococcus aureus assessed as zone of inhibition at 500 ug/ml after 24 hrs by agar diffusion method; format: functional; details: read-out: IZ; outline: as §1
Bacillus subtilis [5] = assay: Antibacterial activity against Bacillus subtilis assessed as zone of inhibition at 1000 ug/ml after 24 hrs by agar diffusion method; format: functional; details: read-out: IZ; outline: as §1
Bacillus subtilis [6] = assay: Antibacterial activity against Bacillus subtilis assessed as zone of inhibition at 500 ug/ml after 24 hrs by agar diffusion method; format: functional; details: read-out: IZ; outline: as §1
Salmonella typhimurium [7] = assay: Antibacterial activity against Salmonella Typhimurium assessed as zone of inhibition at 1000 ug/ml after 24 hrs by agar diffusion method; format: functional, Salmonella enterica subsp. enterica serovar Typhimurium; details: Salmonella enterica, read-out: IZ; outline: as §1
Salmonella typhimurium [8] = assay: Antibacterial activity against Salmonella Typhimurium assessed as zone of inhibition at 500 ug/ml after 24 hrs by agar diffusion method; format: functional, Salmonella enterica subsp. enterica serovar Typhimurium; details: Salmonella enterica, read-out: IZ; outline: as §1
Clostridium perfringens [9] = assay: Antibacterial activity against Clostridium perfringens assessed as zone of inhibition at 1000 ug/ml after 24 hrs by agar diffusion method; format: functional; details: read-out: IZ
Outline: (§2)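 Well diffusion on Mueller-Hinton agar seeded with 24 h old cultures. Compounds dissolved in DMSO at 1 and 0.5 mg/mL and added to wells punched with a sterile cork borer, with a DMSO-only control. Plates incubated 24 h at 37 °C. Read-out was the inhibition zone in mm, run in triplicate, standard deviation calculated.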

Clostridium perfringens [10] = assay: Antibacterial activity against Clostridium perfringens assessed as zone of inhibition at 500 ug/ml after 24 hrs by agar diffusion method; format: functional; details: read-out: IZ; outline: as §2
Pseudomonas aeruginosa [11] = assay: Antibacterial activity against Pseudomonas aeruginosa ATCC 27853 assessed as zone of inhibition at 1000 ug/ml after 24 hrs by agar diffusion method; format: functional; details: ATCC 27853, 24 h, read-out: IZ; outline: as §1
Pseudomonas aeruginosa [12] = assay: Antibacterial activity against Pseudomonas aeruginosa ATCC 27853 assessed as zone of inhibition at 500 ug/ml after 24 hrs by agar diffusion method; format: functional; details: ATCC 27853, 24 h, read-out: IZ; outline: as §1
Candida albicans [13] = assay: Antifungal activity against Candida albicans at 1000 ug/ml after 72 hrs by agar diffusion method by agar diffusion method; format: functional; details: read-out: DIZ
Outline: (§3)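 Fungal spores were suspended in normal saline (one loopful in 3 mL) and lawned on agar plates. Wells were punched with a sterile cork borer and loaded with test compound in DMSO at the different concentrations. A DMSO solvent control was included. Petri dishes were prepared in triplicate and held at 25 °C for 72 h.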

Candida albicans [14] = assay: Antifungal activity against Candida albicans at 500 ug/ml after 72 hrs by agar diffusion method; format: functional; details: read-out: DIZ; outline: as §3
Nannizzia gypsea [15] = assay: Antifungal activity against Microsporum gypseum at 1000 ug/ml after 72 hrs by agar diffusion method; format: functional; details: read-out: DIZ; outline: as §3
Nannizzia gypsea [16] = assay: Antifungal activity against Microsporum gypseum at 500 ug/ml after 72 hrs by agar diffusion method; format: functional; details: read-out: DIZ; outline: as §3
Aspergillus flavus [17] = assay: Antifungal activity against Aspergillus flavus at 1000 ug/ml after 72 hrs by agar diffusion method; format: functional; details: read-out: DIZ; outline: as §3
Aspergillus flavus [18] = assay: Antifungal activity against Aspergillus flavus at 500 ug/ml after 72 hrs by agar diffusion method; format: functional; details: read-out: DIZ; outline: as §3
Aspergillus niger [19] = assay: Antifungal activity against Aspergillus niger at 1000 ug/ml after 72 hrs by agar diffusion method; format: functional; details: read-out: DIZ; outline: as §3
Aspergillus niger [20] = assay: Antifungal activity against Aspergillus niger at 500 ug/ml after 72 hrs by agar diffusion method; format: functional; details: read-out: DIZ; outline: as §3
Trichophyton rubrum [21] = assay: Antifungal activity against Trichophyton rubrum at 1000 ug/ml after 72 hrs by agar diffusion method; format: functional; details: read-out: DIZ; outline: as §3
Trichophyton rubrum [22] = assay: Antifungal activity against Trichophyton rubrum at 500 ug/ml after 72 hrs by agar diffusion method; format: functional; details: read-out: DIZ; outline: as §3

SMILES | zone of inhibition at 1000 µg/mL (Escherichia coli [1]) | zone of inhibition at 500 µg/mL (Escherichia coli [2]) | zone of inhibition at 1000 µg/mL (Staphylococcus aureus [3]) | zone of inhibition at 500 µg/mL (Staphylococcus aureus [4]) | zone of inhibition at 1000 µg/mL (Bacillus subtilis [5]) | zone of inhibition at 500 µg/mL (Bacillus subtilis [6]) | zone of inhibition at 1000 µg/mL (Salmonella typhimurium [7]) | zone of inhibition at 500 µg/mL (Salmonella typhimurium [8]) | zone of inhibition at 1000 µg/mL (Clostridium perfringens [9]) | zone of inhibition at 500 µg/mL (Clostridium perfringens [10]) | zone of inhibition at 1000 µg/mL (Pseudomonas aeruginosa [11]) | zone of inhibition at 500 µg/mL (Pseudomonas aeruginosa [12]) | zone of inhibition at 1000 µg/mL (Candida albicans [13]) | zone of inhibition at 500 µg/mL (Candida albicans [14]) | zone of inhibition at 1000 µg/mL (Nannizzia gypsea [15]) | zone of inhibition at 500 µg/mL (Nannizzia gypsea [16]) | zone of inhibition at 1000 µg/mL (Aspergillus flavus [17]) | zone of inhibition at 500 µg/mL (Aspergillus flavus [18]) | zone of inhibition at 1000 µg/mL (Aspergillus niger [19]) | zone of inhibition at 500 µg/mL (Aspergillus niger [20]) | further results
COC(=O)/C=C1/C(=O)NC(=S)N1/N=C/c1c[nH]nc1-c1ccc(Cl)cc1Cl | 8 mm | 7 mm | 6 mm | 5 mm | 8 mm | 7 mm | 4 mm | 3 mm | 7 mm | 6 mm | 7 mm | 6 mm | 7 mm | 6 mm | 7 mm | 6 mm | 12 mm | 11 mm | 6 mm | 5 mm | zone of inhibition at 1000 µg/mL (Trichophyton rubrum [21]): 10 mm; zone of inhibition at 500 µg/mL (Trichophyton rubrum [22]): 9 mm
COC(=O)/C=C1/C(=O)NC(=S)N1/N=C/c1c[nH]nc1-c1ccc(C)cc1 | 5 mm | 4 mm | 4 mm | 3 mm | 9 mm | 8 mm | 6 mm | 5 mm | 6 mm | 5 mm | 4 mm | 3 mm | 4 mm | 3 mm | 4 mm | 3 mm | 6 mm | 5 mm | 10 mm | 9 mm | zone of inhibition at 1000 µg/mL (Trichophyton rubrum [21]): 10 mm; zone of inhibition at 500 µg/mL (Trichophyton rubrum [22]): 9 mm
CSc1ccc(-c2n[nH]cc2-c2nc(-c3ccccc3)c(-c3ccccc3)[nH]2)cc1 | 7 mm | 6 mm | 4 mm | 3 mm | 5 mm | 4 mm | 4 mm | 3 mm | 4 mm | 3 mm | 5 mm | 4 mm | 10 mm | 9 mm | 6 mm | 5 mm | 5 mm | 4 mm | 10 mm | 9 mm | zone of inhibition at 1000 µg/mL (Trichophyton rubrum [21]): 12 mm; zone of inhibition at 500 µg/mL (Trichophyton rubrum [22]): 11 mm
COC(=O)/C=C1/C(=O)NC(=S)N1/N=C/c1c[nH]nc1-c1cc(Cl)sc1Cl | 9 mm | 8 mm | 7 mm | 6 mm | 8 mm | 7 mm | 10 mm | 9 mm | 12 mm | 11 mm | 9 mm | 8 mm | 6 mm | 5 mm | 6 mm | 5 mm | 10 mm | 9 mm | 6 mm | 5 mm | zone of inhibition at 1000 µg/mL (Trichophyton rubrum [21]): 13 mm; zone of inhibition at 500 µg/mL (Trichophyton rubrum [22]): 12 mm
Clc1ccc(-c2n[nH]cc2-c2nc(-c3ccccc3)c(-c3ccccc3)[nH]2)c(Cl)c1 | 10 mm | 9 mm | 6 mm | 5 mm | 6 mm | 5 mm | 3 mm | 2 mm | 6 mm | 5 mm | 4 mm | 3 mm | 12 mm | 11 mm | 4 mm | 3 mm | 8 mm | 7 mm | 9 mm | 7 mm | zone of inhibition at 1000 µg/mL (Trichophyton rubrum [21]): 10 mm; zone of inhibition at 500 µg/mL (Trichophyton rubrum [22]): 8 mm
OC(Cn1cncn1)(Cn1cncn1)c1ccc(F)cc1F [FLUCONAZOLE] |  |  |  |  |  |  |  |  |  |  |  |  | 22 mm | 21 mm | 15 mm | 14 mm | 22 mm | 21 mm | 20 mm | 18 mm | zone of inhibition at 1000 µg/mL (Trichophyton rubrum [21]): 24 mm; zone of inhibition at 500 µg/mL (Trichophyton rubrum [22]): 22 mm
CN[C@@H]1[C@H](O[C@H]2[C@H](O[C@H]3[C@H](O)[C@@H](O)[C@H](N=C(N)N)[C@@H](O)[C@@H]3N=C(N)N)O[C@@H](C)[C@]2(O)C=O)O[C@@H](CO)[C@H](O)[C@H]1O [STREPTOMYCIN] | 16 mm | 10 mm | 15 mm | 10 mm | 21 mm | 11 mm | 18 mm | 17 mm | 17 mm | 16 mm | 13 mm | 9 mm |  |  |  |  |  |  |  |  | 
